System: MS2 coat protein
Assay: apparent Kd, MS2 coat protein; higher = weaker binding; RNA-MaP array; FMN 200 µM where present
Procedure, shortened: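 The apparent Kd comes from binding curves fitted cluster by cluster, filtered, and summarised as a median. Those curves followed SNAP-549-labelled MS2 coat protein from 0.7 or 1.5 nM, doubling to 3 µM, on Illumina sequencing-chip clusters where stalled E. coli RNA polymerase had transcribed the designs, without and then with constant ligand. The buffer was 100 mM Tris-HCl pH 7.5, 80 mM KCl, 4 mM MgCl2, BSA, DTT, yeast tRNA and Tween-20, and green signal was normalised to red-channel RNA signal and control-cluster median Fmax.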

[1] = designed as: ON switch for flavin mononucleotide, no ligand
[2] = ligand present: flavin mononucleotide, designed as: ON switch for flavin mononucleotide
[3] = designed as: OFF switch for flavin mononucleotide, no ligand
[4] = ligand present: flavin mononucleotide, designed as: OFF switch for flavin mononucleotide

| Sequence | apparent Kd [1] [nM] | apparent Kd [2] [nM] | apparent Kd [3] [nM] | apparent Kd [4] [nM] |
| --- | --- | --- | --- | --- |
| GUGCCUCAGAACAUGAGGAUCACCCAUGUGCUGCGGGCACCGUAGGAUAUGAUGGUACGCUACCAUCAGAAGGAUGAUGGUACC | 4.83 | 4.92 |  |  |
| GGUUGUCAUCGUCAUCCUUUCCGUACAUGAGGAUCACCCAUGUAGGAUAUGCUGCUCUCGGUGUGGCAGAAGGGCGUGUGUCUU |  |  | 17 | 18.7 |
| GUGCGGGUGCCACAGGAUAUACGUGGAUCGACAUGAGGAUCACCCAUGUAUAUCCUAAUAAUUGCGUAGAAGGGUGGUCAGCCGU | 845 | 149 |  |  |
| CGAUAUUAUGUCAGGAUAUACAUUGCGAAAGCAAUGUAGAAGGGACAUGAGGAUCACCCAUGUCCUAACUAUCG |  |  | 12.5 | 14.2 |
| UUUUAGUCAGGAUAUACAUGAGGAUCACCCAUGUAAAAUUUUAAUUUAAUUUUAAGGUGUAGAAGGGACAAUUC |  |  | 48 | 38.6 |
| UUUAAUCGAAACAUGAGGAUCACCCAUGUGUUGUAAUUAACAUAGGAUAUUUGUAUACUUUUGUAAAAGAAGGAUGAUAAUACU | 17.1 | 13.6 |  |  |
| GGCGGUCGGGAGGAUAUUCGGGCUGUUUGGCUUGGAGAAGGCUCGACAUGAGGAUCACCCAUGUUGGUGUUCUU |  |  | 387 | 40.8 |
| UUAUUUUUACAGAAGGUUUAAUAAUAUGUAUGAGAAGGAUAUGUAACAUGAGGAUCACCCAUGUUUCAUCUAUAUGAGGAUCAU |  |  | 6.61 | 5.57 |
| GGAUAGUACAGAGGAUAUACGUGCUAGAGAUACUAGCAAAAUUUCCUCACAUGAGGAUCACCCAUGUAGAAGGCUGUCCUAUCG |  |  | 5.94 | 51.8 |
| ACAUGAGGAUCACCCAUGUAGAAUGGAGAAGGUAGAUACUUGUGACUCACCCAUGUACAUAGGACUAAGGAUAUUCUAAUAAUU | 94.4 | 54.2 |  |  |
| GGGAGACAUGAGGAUCACCCAUGUGAAAACGUGCGAGGAUAUGUAUGGAAACCAUACUGUACAGAAGGCGUUUGUC | 50.2 | 47.7 |  |  |
| GGAUUUUCUGAGGAUAUUGCAUCACCCGAUUUAUAAGAAGGCAGAACAUGAGGAUCACCCAUGUGGGUCUCCAG |  |  | 28.6 | 58 |
| UGCGUGUUAGGAUAUGCCAGCGCUACCUAAGGUAGGCUGUGGUAGAAGGAACAUGAGGAUCACCCAUGUAGGAG |  |  | 111 | 483 |
| AUUGUUAAGUUAGGAUAUAGUAAAAUAAUUUAGUUAGAAGGAGCUCACAUGAGGAUCACCCAUGUAAGAGGAUCACCCAUGUAU |  |  | 25.6 | 20.1 |
| AGAUGGUAGAGAGGAUAUCAUGUGCUGACAUGAGGAUCACCCAUGUAGGGACGUCGGUCCAAUUAUGAGAAGGCUCUACCAUCU | 85.6 | 55.9 |  |  |
| CGCUACGUUUCGUAGCAGUGUCAUCGAGAAGGCCCUGACAUGAGGAUCACCCAUGUUCCAAAAUGGGAGGAUAUCGAUGAUACA | 4.89 | 4.99 |  |  |
| CUGUCGAUAUCAGGAUAUCGAUUAAUUACAUGAGGAUCACCCAUGUUGACAUGGAAUAUAACUUGCGAGAAGGGAUUACGAUAG | 28.3 | 22.3 |  |  |
| GAAAACCAAGGAUAUACAUGAGGAUCACCCAUGUAGGUUGGGACGCCAUAAAGGCGAUGUAGAAGGUGGGAAAA |  |  | 21.9 | 33.6 |
| UGGUACUAGGGAGGAUAUGGGAAGAUACAUGAGGAUCACCCAUGUUUAAGAAUGCCGAGAGGCAACUAGAAGGCCGUAGUACCU | 466 | 20.3 |  |  |
| UAUAUUUAUGUAGGAUAUGGUAUAUAAAAUAUACCAGAAGGACAUGAGGAUCACCCAUGUAUGAAAUUCCAUAAUUACCGUGUA |  |  | 9.98 | 11.3 |
| AAAUUCAGAGGAUAUGCGCAUAGAUAAGACUUUGUUUCUUAACAUGAGGAUCACCCAUGUAGAAGGCUGUAAAA |  |  | 19.4 | 19.8 |
| CUGAAUCGAGGAUAUUGUACUGCUGACAUGAGGAUCACCCAUGUAUGUUAACUCGGCCGUCGAGAAGGCGAACAUA |  |  | 27.6 | 18 |
| CACACAUGAGGAUCACCCAUGUCGUGGGCGGAAAACUGUGCACAGGAUAUGGUGAAGGCAACUCACCAGAAGGGUGGUCAGGGA | 113 | 55 |  |  |
| CGCAGACAUUGGACCUGGUAACAUGAGGAUCACCCAUGUAUCAGAAGGUACUUAUAGAGAUUAAGUAAGGAUAUGAAGUUUGUG | 5.34 | 6.55 |  |  |
| UGAUAGAGCCUAGGAUAUUCGGAUCUACUACAAGGAGAAGGAGGUAGUCGGUGACGAACAUGAGGAUCACCCAUGUCGUCCUUC |  |  | 67.8 | 69.9 |
| UGGUCAUCAUCAGGAUAUUAACAUGGGCUACAUUAAGAAGGGAUAGUGAGAUAGGAACUGAAACAUGAGGAUCACCCAUGUUGU | 96.9 | 44.2 |  |  |
| AUCCUGCGAGGAUAUACAUAAUUUUUUUCAUUUGGUUGCGAACAUGAGGAUCACCCAUGUAGAAGGUGCUUCAC |  |  | 66.7 | 62.5 |
| UGUAUGGACAGAGGAUAUACGUGCUAGAGAUACUAGCUAAUAAUCCUUACAUGAGGAUCACCCAUGUAGAAGGCUGUCCAUACU |  |  | 20.5 | 45.6 |

| Sequence | apparent Kd [1] [nM] | apparent Kd [2] [nM] | apparent Kd [3] [nM] | apparent Kd [4] [nM] |
| --- | --- | --- | --- | --- |
| GUUUCACAUGAGGAUCACCCAUGUGAGGAUAUGGAUUCGCUGGCCGUAGCCAGUGGAUCCAGAAGGCGCAUGAU |  |  | 35.7 | 44 |
| GCACGGUAUGUAGGAUAUGCAUAGCAUUGCUAUGCAGAAGGACAUGAGGAUCACCCAUGUAUGUAUUCCAUACUAAUCCCGUGG |  |  | 5.38 | 5.72 |
| AAGUUUGUACGAGGAUAUCAGUUGUUUCUAAAUUCAACAUGAGGAUCACCCAUGUAGCAAUGGAGUGAGAAGGCGUGUGGGCAA | 457 | 240 |  |  |
| GACUUGCGCACAGGAUAUCCACGGAGCGGACGUGGAGAAGGGUGACAUGAGGAUCACCCAUGUACGUAAGUCUGGAUCACUCCC | 108 | 33.1 |  |  |
| AACAAACAUGAGGAUCACCCAUGUCAGGAUAUGGCGGCUAGUGUGCCACCGUACACUACCAGAAGGGACUGGGU |  |  | 212 | 151 |
| AUAAUGUAAGGAUAUCAGUCGACUAGCCUCGGCUAGUCGACUGAGAAGGUACAUGAGGAUCACCCAUGUGUUCC |  |  | 140 | 766 |
| ACGACAAAAGUCGAACGAUGUAGCAGAAGGACAUGAGGAUCACCCAUGUAAAAUGUAACAGCCAUGUAGGAUAUGCUACAUCGA |  |  | 31.4 | 288 |
| GGUUGUCAAAGACAACCAUAACGAACAUGAGGAUCACCCAUGUAGGAUAUGCUACUCAAAGAGUAGCAGAAGGACAUGUGCCUU |  |  | 37.6 | 326 |
| UUAGAAUUGUUAGGAUAUUAAUUAUUUUUUAGUAUGAUCUACAUGAGGAUCACCCAUGUUAAAUAUAAGAAGGAACGUUUUAUU |  |  | 51.8 | 52 |
| UUCAUCAAUGAAGGAUAUCUAUGUCCAACAUGAGGAUCACCCAUGUUGAGGAUUACCUAUGUGUAGGAGAAGGUCAAUAUAACU | 6.53 | 5.93 |  |  |
| AUCAGCUCGUCAGGAUAUACGUCACUGCGUCAGCAGUGUGGUAAGCUCACAUGAGGAUCACCCAUGUAGAAGGGACGAGCUGAU |  |  | 6.48 | 22.9 |
| CUUGGUACUCGAGGAUAUCACAUGAACUACCGAACAUGAGGAUCACCCAUGUGAGAAGGCGAGUUCUGUCCGAUAAAAUUACUC |  |  | 6.68 | 11 |
| AACCUAUUACAGAAGGCCAGCUACAUGAGGAUCACCCAUGUCGAGUCAUGGAGGAUAUGUAGUAAUUUACUCACAAAUAAGUGC | 33.6 | 5.16 |  |  |
| ACAGUUGGUAGGCCCUCGGAACAUGAGGAUCACCCAUGUAAGGAGGAUAUGCCCGGUACCCGCUGGCAGAAGGCCUUAUAAGAA |  |  | 8.8 | 44.9 |
| UCGCUGCGAGGAUAUACAUGAGGAUCACCCAUGUACGGGUCCGGGUUUUCGUCCAUUAGUAGAAGGCGCAGUGA |  |  | 156 | 60.6 |
| UGUGUGUGACAGGAUAUGCUGGUUGUGUGGCGGGUAGAAGGGUCUACAUGAGGAUCACCCAUGUGGCCGGUUGG |  |  | 22.8 | 21.5 |
| AUAUUAUUGAUCCAUUUUUUCAACAUGAGGAUCACCCAUGUGCAGGAUAUCGUGAUUAUUAUCAACGAGAAGGGCAAAUUCAUU |  |  | 76.5 | 234 |
| CCGAAUAUGCAGGAUAUCGUAUCGGAGACGAUACGAGAAGGGCAAACAUGAGGAUCACCCAUGUUCCUUAACGG |  |  | 19.1 | 22.5 |
| ACUAUACGAGGAUAUACUGUCGGGCCUCAGACAUAAAUAAGACAUGAGGAUCACCCAUGUAGAAGGCGUUUACU |  |  | 52.6 | 114 |
| GCGAUUUUGUAAGGAUAUACACGAGUUUCAAGUGUAGAAGGUACUUACAUGAGGAUCACCCAUGUAUACUUGGAUAAUAGUCGC | 27.9 | 23.3 |  |  |
| UGUGCCUCGAGAGGAUAUUACAUGAGGAUCACCCAUGUAACAGAGGUGGAAACACCUCUGAAAUGUAAGAAGGCUCGAGGCACA |  |  | 19.1 | 29.6 |
| UGUCGGAGCAGAGGAUAUUACAUGAGGAUCACCCAUGUAUGAACCAAUAGCUGGAAACAGCAAUGUAAGAAGGUUGCUCCGACA |  |  | 7.29 | 46.7 |
| UUACUAUUGGAGAAGGGUCGAUAAUAUAUAAUGGCAGGAUAUCCAACAUGAGGAUCACCCAUGUUUCACCCAUAUGAGGAUCAC |  |  | 54.2 | 24.1 |
| AUUUUAAAGGGAGGAUAUACAUGAGGAUCACCCAUGUAAACGUGAGGAUCACCCAUGUAAACAAUGUAGAAGGCCUAAAUCUAU |  |  | 86.1 | 73.6 |
| CUUUUGUGAGGAUAUCAGUAGUAGAACAAUAGUACUACUACUGAGAAGGCACAUGAGGAUCACCCAUGUUUCUC |  |  | 62.3 | 302 |
| UAGAUGGGAGGAUAUACAUAGAUACAGAUUCGUGUAGUGCUACAUGAGGAUCACCCAUGUAGAAGGCCCGUCUU |  |  | 16.2 | 71.9 |
| ACAUAAAUUCGAGGAUAUCGGUGAUAUAAUUUACGAGAAGGCGAUAAAUGUUAUAAACUUAUAGACAUGAGGAUCACCCAUGUA | 35.1 | 32.5 |  |  |
